From ChEMBL document CHEMBL3745661, “Allosteric inhibitors of Coxsackie virus A24 RNA polymerase” (Bioorg Med Chem, 2016)
Activity calls are given as the source filed them. No cut-off for these calls is given here.

Legend:
[1] = test system: Coxsackievirus A24; experiment: Inhibition of Coxsackievirus A24 RNA polymerase 3D-POL assessed as reduction in uridylylated VPg level at 25 uM after 60 mins by SDS-PAGE analysis
How it was run: (§1)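 Purified CVA24 3Dpol (1–2 µg) incubated at 30°C with 1 µg synthetic VPg, 0.5 µg polyA template, 10 µM UTP plus α-32P-UTP, and 0.5 mM Mn(II) acetate in 50 mM HEPES pH 7.5, 8% glycerol. Compounds were diluted from DMSO stocks in that buffer first. Reactions were stopped on ice, run on 16% urea Tris-Tricine SDS-PAGE, and VPgpU and VPgpolyU were phosphorimaged relative to DMSO or buffer controls.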

[2] = Lipophilicity, log P of the compound; type: physicochemical; details: octanol/water
[3] = test system: Coxsackievirus A24; experiment: Inhibition of Coxsackievirus A24 RNA polymerase 3D-POL assessed as reduction in VPgpolyU level at 25 uM after 60 mins by SDS-PAGE analysis; how it was run: as §1
[4] = test system: Dengue virus; experiment: Inhibition of Dengue virus RNA polymerase NS5 assessed as reduction in polyU formation at 20 uM by SDS-PAGE analysis
[5] = test system: Coxsackievirus A24; experiment: Inhibition of Coxsackievirus A24 RNA polymerase 3D-POL assessed as reduction in uridylylated VPg level at 20 uM by SDS-PAGE analysis; how it was run: as §1
[6] = test system: Coxsackievirus A24; experiment: Inhibition of Coxsackievirus A24 RNA polymerase 3D-POL assessed as reduction in VPgpolyU level at 20 uM by SDS-PAGE analysis; how it was run: as §1
[7] = test system: Coxsackievirus A24; experiment: Inhibition of Coxsackievirus A24 RNA polymerase 3D-POL assessed as reduction in uridylylated VPg level at 10 uM by SDS-PAGE analysis; how it was run: as §1
[8] = test system: Dengue virus; experiment: Inhibition of Dengue virus RNA polymerase NS5 assessed as reduction in polyU formation at 10 uM by SDS-PAGE analysis
[9] = test system: Coxsackievirus A24; experiment: Inhibition of Coxsackievirus A24 RNA polymerase 3D-POL assessed as reduction in VPgpolyU level at 10 uM by SDS-PAGE analysis; how it was run: as §1

| SMILES | inhibition [1] | logP [2] | inhibition [3] | also measured |
| --- | --- | --- | --- | --- |
| O=S(=O)(NCc1cc(F)cc2c1OCOC2)c1cccc2nonc12 | inactive | 2.2 | inactive | – |
| COC(=O)Nc1nc2cc(-c3nnc(O)c4ccccc34)ccc2[nH]1 | inactive | 2.53 | inactive | – |
| COC(=O)c1cc(=O)c2cc(NC(=O)c3ccc(OC(F)(F)F)cc3)ccc2[nH]1 | inactive | 2.78 | inactive | – |
| N#Cc1ccc(N2CCN(S(=O)(=O)c3cccc4nonc34)CC2)cc1 | inactive | 2.51 | inactive | – |
| O=S(=O)(NNc1cnc2ccccc2n1)c1ccccc1C(F)(F)F | inactive | 3.23 | inactive | – |
| CCOc1ccc(Oc2ccc(NS(=O)(=O)c3ccc4c(c3)oc(=O)n4C)cc2)cc1 | – | 4.17 | – | – |
| Cn1c(=O)oc2cc(S(=O)(=O)Nc3ccccc3Sc3ccccc3)ccc21 | – | 3.91 | – | – |
| CC(C)COc1ccc(NS(=O)(=O)c2ccc3c(c2)oc(=O)n3C)cc1Cl | – | 3.77 | – | – |
| c1ccc2c(c1)c1ccccc1c1nn3nnnc3nc21 | inactive | 3.16 | inactive | – |
| Cn1c(=O)oc2cc(S(=O)(=O)Nc3ccccc3Oc3ccccc3Cl)ccc21 | – | 4.32 | – | – |
| O=C(Nc1ccccc1)Nc1ccc(Oc2cccc(C(F)(F)F)c2)nc1 | inactive | 5.04 | inactive | – |
| C[C@@H](CS(=O)(=O)Nc1ccc2c(c1)oc(=O)n2C)c1ccccc1 | – | 3.06 | – | – |
| Cc1noc(C)c1-c1nc(CN2C(=O)c3ccccc3S2(=O)=O)no1 | inactive | 0.51 | inactive | – |
| Cn1c(=O)oc2cc(S(=O)(=O)Nc3ccccc3NC(=O)c3ccc(C(C)(C)C)cc3)ccc21 | – | 4.54 | – | inhibition [4]: inactive |
| O=C(NNc1cc(C(F)(F)F)nc2ccccc12)Nc1cccc(Cl)c1 | inactive | 5.14 | inactive | – |
| Cn1c(=O)oc2cc(S(=O)(=O)N(CCC(N)=O)c3ccccc3)ccc21 | – | 1.23 | – | – |
| N#Cc1ccc(S(=O)(=O)N2CCNC(=O)[C@H]2CC(=O)Nc2cc(Cl)ccc2Cl)cc1 | inactive | 3.54 | inactive | – |
| O=C1c2ccccc2S(=O)(=O)N1C[C@@H]1CC(c2ccccc2Cl)=NO1 | inactive | 2.71 | inactive | – |

| SMILES | inhibition [1] | logP [2] | inhibition [3] | also measured |
| --- | --- | --- | --- | --- |
| CC1=C(C(=O)N[n+]2cnc3cccc(F)c3c2N)Sc2ccccc2N1 | inactive | -0.39 | inactive | – |
| O=S(=O)(c1ccccc1)N1CCN(C2c3ccccc3-c3ccccc32)CC1 | inactive | 4.26 | inactive | – |
| Cn1c(=O)oc2cc(S(=O)(=O)Nc3cccc4cccnc34)ccc21 | – | 1.94 | – | – |
| CCN(c1ccccc1)S(=O)(=O)c1ccc2[nH]c(=O)oc2c1 | – | 3 | – | inhibition [5]: Active; inhibition [4]: inactive; inhibition [6]: Active |
| Cc1c(S(=O)(=O)N2CCN(C3c4ccccc4-c4ccccc43)CC2)cnn1-c1ccccc1 | inactive | 4.13 | inactive | – |
| c1ccc2c(c1)Nc1nc3ccccc3nc1O2 | inactive | 3.46 | inactive | – |
| O=C(CSc1nc2ccccc2o1)N1c2ccccc2Sc2ccccc21 | inactive | 6.09 | inactive | – |
| O=C1c2ccccc2S(=O)(=O)N1CCS(=O)(=O)c1ccc(Cl)cc1Cl | inactive | 2.69 | inactive | – |
| C/C(=N/Nc1nnc(-c2ccccc2)c(-c2ccccc2)n1)c1ccco1 | inactive | 4.36 | inactive | – |
| O=C(Nc1ccc2oc3ncccc3c(=O)c2c1)c1ccc([N+](=O)[O-])cc1 | inactive | 3.5 | inactive | – |
| O=C(Nc1ccc(OC(F)(F)F)cc1)N1CCN(c2ncccn2)CC1 | inactive | 2.96 | inactive | – |
| O=C(NCc1nc2ccccc2s1)c1cc(F)cc2c1OCOC2 | inactive | 3.12 | inactive | – |
| O=S(=O)(NC1CCCc2ccccc21)c1cccc2nonc12 (configuration not stated) | inactive | 3.28 | inactive | – |
| O=C1/C(=C/c2ccc3c(c2)OCO3)CCC/C1=C\c1ccc2c(c1)OCO2 | inactive | 4.75 | inactive | – |
| COc1ccc(-c2nc3cc4c(cc3o2)Oc2ccccc2N4)cc1 | inactive | 5.09 | inactive | – |
| O=c1[nH]c2ccc(S(=O)(=O)Nc3cccc(F)c3)cc2o1 | – | 2.06 | – | inhibition [7]: Active; inhibition [8]: inactive; inhibition [9]: Active |
| Cc1nc(-c2cnccn2)sc1C(=O)N1CCN(C2c3ccccc3-c3ccccc32)CC1 | inactive | 3.86 | inactive | – |
